Measured values as given in ChEMBL document CHEMBL1777798, “Novel fungicidal benzylsulfanyl-phenylguanidines” (Bioorg Med Chem Lett, 2011).
Values after ≈ are worked out from the molar mass of the structure shown.

Assays:
Nakaseomyces glabratus = assay: Fungal activity against Candida glabrata BG2 assessed as concentration required to less than 0.1% survival of organism after 2 hrs; assay type: functional; settings: BG2, 2 h
How it was run: (§1)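 C. albicans SC5314 or C. glabrata BG2 exposed to compounds. Cells then washed and plated on YPD (1% yeast extract, 2% peptone, 2% glucose) for CFU counts. MFC = minimal concentration leaving <0.1% survival relative to DMSO control.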

Candida albicans [1] = assay: Fungicidal activity against Candida albicans SC5314 assessed as concentration required to less than 0.1% survival of organism after 2 hrs; assay type: functional; settings: SC5314, 2 h; how it was run: as §1
Candida albicans [2] = assay: Fungicidal activity against Candida albicans SC5314-infected Caenorhabditis elegans L4 larvae model assessed as survival of worms at 60 uM after 5 days relative to day 0; assay type: functional
How it was run: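 C. elegans L4 larvae fed 4 h on YPD agar lawns of C. albicans SC5314 (overnight culture spread, 16 h at 37 °C). Worms washed in M9 buffer and incubated with compound at 60 μM or DMSO control. Living worms counted daily; % survival relative to day 0. Mean ±SEM of duplicates; experiments run at least twice.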

[3] = Toxicity in glp-4delta sek-1 delta double mutant Caenorhabditis elegans model assessed as survival at 50 uM after 11 days relative to day 0; assay type: organism-based; settings: in vivo
How it was run: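 glp-4Δsek-1Δ C. elegans grown on NGM/OP50 E. coli plates to L4 and washed in M9 buffer (with cholesterol and kanamycin). 40–50 worms per well in 1 mL M9 with compound at 50 μM or DMSO (0.5%) control. Survival counted daily, relative to day 0. Mean ±SEM of duplicates; experiments run at least twice.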

[4] = Antimicrobial activity against mixed Candida albicans SC5314/Staphylococcus epidermidis assessed as biofilm eradication after 24 hrs; assay type: functional
How it was run: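 Mixed biofilm of C. albicans SC5314 and S. epidermidis (50/50). Overnight cultures suspended in 1/20 TSB at OD590 0.5 and mixed. 24 h adhesion, planktonic cells removed, then 48 h growth in fresh 1/20 TSB. Mature biofilms exposed 24 h to compound in PBS. Biomass read by crystal violet staining. BEC50 = concentration eradicating 50% of biofilm.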

Candida albicans [5] = assay: Fungicidal activity against Candida albicans SC5314 assessed as biofilm eradication after 24 hrs; assay type: functional

What does the source list for `N=C(N)Nc1ccccc1SCc1ccc(Cl)cc1`?
MFC (Nakaseomyces glabratus): > 100 µM; MFC (Candida albicans [1]): > 100 µM

For `Clc1ccc(CSc2ccccc2N=C(NC2CCCCC2)NC2CCCCC2)cc1`, which MFC (Nakaseomyces glabratus) is on record?
The MFC was 50 µM (≈ 22.8 µg/mL).

What about the MFC (Candida albicans [1]) of the same compound?
Its MFC is over 100 µM.

With `Nc1ccccc1SCc1ccc(Cl)cc1` as the compound, how does the MFC (Nakaseomyces glabratus) read?
The MFC was over 100 µM.

And the MFC (Candida albicans [1])?
Its MFC is over 100 µM.

What does the source list for `N=C(N)Nc1cccc(SCc2ccc(Cl)cc2)c1`?
MFC (Nakaseomyces glabratus): 100 µM (≈ 29.2 µg/mL); MFC (Candida albicans [1]): 100 µM (≈ 29.2 µg/mL)

With `Clc1ccc(CSc2cccc(N=C(NC3CCCCC3)NC3CCCCC3)c2)cc1` as the compound, how does the survival at 60 µM (Candida albicans [2]) read?
Its survival at 60 µM is 18.5%.

And the survival at 264 h, 50 µM [3]?
Its survival at 264 h, 50 µM is 19%.

And the MFC (Nakaseomyces glabratus)?
Its MFC is 5 µM (≈ 2.28 µg/mL).

And the MFC (Candida albicans [1])?
The MFC was 5 µM (≈ 2.28 µg/mL).

For `N=C(N)NC(=N)Nc1cccc(SCc2ccc(Cl)cc2)c1`, which MFC (Nakaseomyces glabratus) is on record?
Its MFC is 50 µM (≈ 16.7 µg/mL).

And the MFC (Candida albicans [1])?
Its MFC is 50 µM (≈ 16.7 µg/mL).

Which results are given for `N=C(N)Nc1ccc(SCc2ccc(Cl)cc2)cc1`?
MFC (Nakaseomyces glabratus): 50 µM (≈ 14.6 µg/mL); MFC (Candida albicans [1]): 50 µM (≈ 14.6 µg/mL)

With `Clc1ccc(CSc2ccc(N=C(NC3CCCCC3)NC3CCCCC3)cc2)cc1` as the compound, how does the MFC (Nakaseomyces glabratus) read?
The MFC was over 100 µM.

What about the MFC (Candida albicans [1]) of the same compound?
The MFC was over 100 µM.

Which MFC (Nakaseomyces glabratus) does the source give for `N=C(N)NC(=N)Nc1ccc(SCc2ccc(Cl)cc2)cc1` here?
The MFC was 50 µM (≈ 16.7 µg/mL).

What about the MFC (Candida albicans [1]) of the same compound?
The MFC was 50 µM (≈ 16.7 µg/mL).

For `Nc1ccc(SCc2ccc(Cl)cc2)cc1`, which MFC (Nakaseomyces glabratus) is on record?
Its MFC is over 100 µM.

What about the MFC (Candida albicans [1]) of the same compound?
Its MFC is over 100 µM.

With `N=C(N)Nc1ccccc1SCc1cc(Br)cc(Br)c1` as the compound, how does the MFC (Nakaseomyces glabratus) read?
Its MFC is 50 µM (≈ 20.8 µg/mL).

And the MFC (Candida albicans [1])?
Its MFC is 50 µM (≈ 20.8 µg/mL).

What does the source list for `Brc1cc(Br)cc(CSc2ccccc2N=C(NC2CCCCC2)NC2CCCCC2)c1`?
MFC (Nakaseomyces glabratus): 50 µM (≈ 29 µg/mL); MFC (Candida albicans [1]): 5 µM (≈ 2.9 µg/mL)

Which results are given for `Nc1ccccc1SCc1cc(Br)cc(Br)c1`?
MFC (Nakaseomyces glabratus): > 100 µM; MFC (Candida albicans [1]): > 100 µM

With `N=C(N)Nc1cccc(SCc2cc(Br)cc(Br)c2)c1` as the compound, how does the MFC (Nakaseomyces glabratus) read?
The MFC was 50 µM (≈ 20.8 µg/mL).

And the MFC (Candida albicans [1])?
Its MFC is 50 µM (≈ 20.8 µg/mL).

Which results are given for `Brc1cc(Br)cc(CSc2cccc(N=C(NC3CCCCC3)NC3CCCCC3)c2)c1`?
survival at 60 µM (Candida albicans [2]): 55.5%; survival at 264 h, 50 µM [3]: 33%; MFC (Nakaseomyces glabratus): 5 µM (≈ 2.9 µg/mL); MFC (Candida albicans [1]): 5 µM (≈ 2.9 µg/mL)

With `Cl.N=C(N)NC(=N)Nc1cccc(SCc2cc(Br)cc(Br)c2)c1` as the compound, how does the survival at 60 µM (Candida albicans [2]) read?
Its survival at 60 µM is 15.4%.

What about the survival at 264 h, 50 µM [3] of the same compound?
Its survival at 264 h, 50 µM is 5%.

And the MFC (Nakaseomyces glabratus)?
Its MFC is 10 µM.

And the BBC50 [4]?
Its BBC50 is 55 µM.

And the MFC (Candida albicans [1])?
Its MFC is 5 µM.

What does the source list for `N=C(N)Nc1ccc(SCc2cc(Br)cc(Br)c2)cc1`?
MFC (Nakaseomyces glabratus): 50 µM (≈ 20.8 µg/mL); MFC (Candida albicans [1]): 50 µM (≈ 20.8 µg/mL)

For `Brc1cc(Br)cc(CSc2ccc(N=C(NC3CCCCC3)NC3CCCCC3)cc2)c1`, which survival at 60 µM (Candida albicans [2]) is on record?
The survival at 60 µM was 49%.

And the survival at 264 h, 50 µM [3]?
The survival at 264 h, 50 µM was 51%.

And the MFC (Nakaseomyces glabratus)?
The MFC was 5 µM (≈ 2.9 µg/mL).

What about the MFC (Candida albicans [1]) of the same compound?
The MFC was 5 µM (≈ 2.9 µg/mL).

Which results are given for `N=C(N)NC(=N)Nc1ccc(SCc2cc(Br)cc(Br)c2)cc1`?
MFC (Nakaseomyces glabratus): > 100 µM; MFC (Candida albicans [1]): > 100 µM

What does the source list for `Nc1ccc(SCc2cc(Br)cc(Br)c2)cc1`?
MFC (Nakaseomyces glabratus): > 100 µM; MFC (Candida albicans [1]): > 100 µM

What does the source list for `OC(Cn1cncn1)(Cn1cncn1)c1ccc(F)cc1F` [FLUCONAZOLE]?
BBC50 (Candida albicans [5]): >240 µM; MFC (Nakaseomyces glabratus): > 100 µM; BBC50 [4]: >240 µM; MFC (Candida albicans [1]): > 100 µM
